Assay results reported in ChEMBL document CHEMBL5303300, “EUbOPEN Chemogenomics Library - Multiplex” (2023).
Where “and” joins values, the source holds several entries; their conditions need not be identical. Equal entries are not always repeated.

Columns and labels:
Assay type in all cases: toxicity, cell-based
[1] = system: HEK-293T; assay: Multiplex assay against HEK293T; conditions: human, number of replicates 2
In short: (§1)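 At seeding, live cells were stained with Hoechst33342, BioTracker Green Microtubule Cytoskeleton Dye, MitoTracker Red and Annexin V Alexa Fluor 680. After compound addition they were imaged on a CQ1 microscope at 37°C and 5% CO2, and CellPathfinder machine-learning gating sorted them into Hoechst high-intensity objects or normal cells, with normal cells further split into healthy, pyknosed or fragmented nuclei and pyknosed cells into mitotic or apoptotic. Tubulin, mitochondrial-mass and membrane-permeability phenotypes are given as per cents of cells with healthy nuclei.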

[2] = system: U2OS; assay: Multiplex assay against U2OS; conditions: human, number of replicates 2; in short: as §1
[3] = system: Fibroblast; assay: Multiplex assay against human fibroblast; conditions: number of replicates 2; in short: as §1
[4] = 12 h, 1 µM, compound concentration 1 uM
[5] = 12 h, 10 µM, compound concentration 10 uM
[6] = 24 h, 1 µM, compound concentration 1 uM
[7] = 24 h, 10 µM, compound concentration 10 uM
[8] = 48 h, 1 µM, compound concentration 1 uM
[9] = 48 h, 10 µM, compound concentration 10 uM

SMILES: CC(C)NC(=O)[C@H]1CCC[C@H]1Nc1nc(Nc2ccc(C(=O)N(C)C3CCN(C)CC3)cc2)ncc1Cl
- Population Apoptotic (%) [1, 4]: 64% and 57%
- Population Fragmented Nuclei (%) [1, 4]: 3% and 1%
- Population Healthy Nuclei (%) [1, 4]: 79% and 87%
- Population Hoechst High Intensity Objects (%) [1, 4]: 7% and 8%
- Population Membrane Permeable-Phenotype (%) [1, 4]: 4% and 2%
- Population Mitochondria Different-Phenotype (%) [1, 4]: 17% and 15%
- Population Mitotic Cells (%) [1, 4]: 35% and 42%
- Population Normal (%) [1, 4]: 92% and 91%
- Population Pyknosed Nuclei (%) [1, 4]: 16% and 10%
- Population Tubulin-Different-Phenotype (%) [1, 4]: 60% and 58%
- Total Cell Count [1, 4]: 568 and 503
- Population Apoptotic (%) [1, 5]: 47% and 56%
- Population Fragmented Nuclei (%) [1, 5]: 3% and 2%
- Population Healthy Nuclei (%) [1, 5]: 87% and 86%
- Population Hoechst High Intensity Objects (%) [1, 5]: 8% and 7%
- Population Membrane Permeable-Phenotype (%) [1, 5]: 4%
- Population Mitochondria Different-Phenotype (%) [1, 5]: 29% and 30%
- Population Mitotic Cells (%) [1, 5]: 52% and 43%
- Population Normal (%) [1, 5]: 91% and 92%
- Population Pyknosed Nuclei (%) [1, 5]: 9% and 10%
- Population Tubulin-Different-Phenotype (%) [1, 5]: 88% and 87%
- Total Cell Count [1, 5]: 520 and 480
- Population Apoptotic (%) [1, 6]: 64% and 61%
- Population Fragmented Nuclei (%) [1, 6]: 5% and 6%
- Population Healthy Nuclei (%) [1, 6]: 76% and 84%
- Population Hoechst High Intensity Objects (%) [1, 6]: 9% and 10%
- Population Membrane Permeable-Phenotype (%) [1, 6]: 2%
- Population Mitochondria Different-Phenotype (%) [1, 6]: 9% and 5%
- Population Mitotic Cells (%) [1, 6]: 35% and 38%
- Population Normal (%) [1, 6]: 90% and 89%
- Population Pyknosed Nuclei (%) [1, 6]: 17% and 8%
- Population Tubulin-Different-Phenotype (%) [1, 6]: 43% and 37%
- Total Cell Count [1, 6]: 653 and 524
- Population Apoptotic (%) [1, 7]: 52% and 54%
- Population Fragmented Nuclei (%) [1, 7]: 3% and 4%
- Population Healthy Nuclei (%) [1, 7]: 85% and 87%
- Population Hoechst High Intensity Objects (%) [1, 7]: 6% and 9%
- Population Membrane Permeable-Phenotype (%) [1, 7]: 6% and 3%
- Population Mitochondria Different-Phenotype (%) [1, 7]: 16% and 18%
- Population Mitotic Cells (%) [1, 7]: 47% and 45%
- Population Normal (%) [1, 7]: 93% and 90%
- Population Pyknosed Nuclei (%) [1, 7]: 11% and 7%
- Population Tubulin-Different-Phenotype (%) [1, 7]: 74% and 81%
- Total Cell Count [1, 7]: 514 and 516
- Population Apoptotic (%) [1, 8]: 68% and 45%
- Population Fragmented Nuclei (%) [1, 8]: 9% and 8%
- Population Healthy Nuclei (%) [1, 8]: 84% and 89%
- Population Hoechst High Intensity Objects (%) [1, 8]: 9% and 10%
- Population Membrane Permeable-Phenotype (%) [1, 8]: 3% and 1%
- Population Mitochondria Different-Phenotype (%) [1, 8]: 1% and 2%
- Population Mitotic Cells (%) [1, 8]: 31% and 54%
- Population Normal (%) [1, 8]: 90% and 89%
- Population Pyknosed Nuclei (%) [1, 8]: 5% and 2%
- Population Tubulin-Different-Phenotype (%) [1, 8]: 22% and 20%
- Total Cell Count [1, 8]: 714 and 606
- Population Apoptotic (%) [1, 9]: 47% and 53%
- Population Fragmented Nuclei (%) [1, 9]: 8% and 10%
- Population Healthy Nuclei (%) [1, 9]: 84% and 85%
- Population Hoechst High Intensity Objects (%) [1, 9]: 10% and 11%
- Population Membrane Permeable-Phenotype (%) [1, 9]: 3% and 4%
- Population Mitochondria Different-Phenotype (%) [1, 9]: 5%
- Population Mitotic Cells (%) [1, 9]: 52% and 46%
- Population Normal (%) [1, 9]: 89% and 88%
- Population Pyknosed Nuclei (%) [1, 9]: 6% and 4%
- Population Tubulin-Different-Phenotype (%) [1, 9]: 67% and 70%
- Total Cell Count [1, 9]: 617 and 637
- Population Apoptotic (%) [2, 4]: 75% and 60%
- Population Fragmented Nuclei (%) [2, 4]: 17% and 6%
- Population Healthy Nuclei (%) [2, 4]: 72% and 81%
- Population Hoechst High Intensity Objects (%) [2, 4]: 0%
- Population Membrane Permeable-Phenotype (%) [2, 4]: 0% and 2%
- Population Mitochondria Different-Phenotype (%) [2, 4]: 0%
- Population Mitotic Cells (%) [2, 4]: 25% and 40%
- Population Normal (%) [2, 4]: 100% and 99%
- Population Pyknosed Nuclei (%) [2, 4]: 10% and 12%
- Population Tubulin-Different-Phenotype (%) [2, 4]: 65% and 57%
- Population Apoptotic (%) [2, 5]: 100% and 69%
- Population Healthy Nuclei (%) [2, 5]: 65% and 73%
- Population Hoechst High Intensity Objects (%) [2, 5]: 0%
- Population Membrane Permeable-Phenotype (%) [2, 5]: 13% and 18%
- Population Mitochondria Different-Phenotype (%) [2, 5]: 0% and 15%
- Population Normal (%) [2, 5]: 100%
- Population Pyknosed Nuclei (%) [2, 5]: 8% and 20%
- Population Tubulin-Different-Phenotype (%) [2, 5]: 40% and 36%
- Population Apoptotic (%) [2, 6]: 42% and 87%
- Population Fragmented Nuclei (%) [2, 6]: 8% and 3%
- Population Healthy Nuclei (%) [2, 6]: 70% and 83%
- Population Hoechst High Intensity Objects (%) [2, 6]: 0%
- Population Membrane Permeable-Phenotype (%) [2, 6]: 4% and 1%
- Population Mitochondria Different-Phenotype (%) [2, 6]: 0%
- Population Normal (%) [2, 6]: 100%
- Population Pyknosed Nuclei (%) [2, 6]: 20% and 12%
- Population Tubulin-Different-Phenotype (%) [2, 6]: 58% and 61%
- Population Apoptotic (%) [2, 7]: 75% and 82%
- Population Healthy Nuclei (%) [2, 7]: 43% and 65%
- Population Hoechst High Intensity Objects (%) [2, 7]: 0%
- Population Membrane Permeable-Phenotype (%) [2, 7]: 15% and 13%
- Population Mitochondria Different-Phenotype (%) [2, 7]: 46% and 31%
- Population Mitotic Cells (%) [2, 7]: 25% and 17%
- Population Normal (%) [2, 7]: 100%
- Population Pyknosed Nuclei (%) [2, 7]: 13% and 28%
- Population Tubulin-Different-Phenotype (%) [2, 7]: 53% and 45%
- Population Apoptotic (%) [2, 8]: 72% and 90%
- Population Fragmented Nuclei (%) [2, 8]: 10% and 18%
- Population Healthy Nuclei (%) [2, 8]: 64% and 58%
- Population Hoechst High Intensity Objects (%) [2, 8]: 0%
- Population Membrane Permeable-Phenotype (%) [2, 8]: 5% and 0%
- Population Mitochondria Different-Phenotype (%) [2, 8]: 0%
- Population Mitotic Cells (%) [2, 8]: 27% and 10%
- Population Normal (%) [2, 8]: 99% and 100%
- Population Pyknosed Nuclei (%) [2, 8]: 24% and 23%
- Population Tubulin-Different-Phenotype (%) [2, 8]: 68% and 48%
- Population Apoptotic (%) [2, 9]: 90% and 89%
- Population Hoechst High Intensity Objects (%) [2, 9]: 0%
- Population Membrane Permeable-Phenotype (%) [2, 9]: 0% and 25%
- Population Mitotic Cells (%) [2, 9]: 10%
- Population Normal (%) [2, 9]: 100% and 99%
- Population Pyknosed Nuclei (%) [2, 9]: 38% and 51%
- Population Tubulin-Different-Phenotype (%) [2, 9]: 50% and 52%
- Population Apoptotic (%) [3, 4]: 45% and 33%
- Population Fragmented Nuclei (%) [3, 4]: 7% and 8%
- Population Healthy Nuclei (%) [3, 4]: 62% and 61%
- Population Hoechst High Intensity Objects (%) [3, 4]: 0%
- Population Membrane Permeable-Phenotype (%) [3, 4]: 8%
- Population Mitochondria Different-Phenotype (%) [3, 4]: 0% and 2%
- Population Mitotic Cells (%) [3, 4]: 54% and 66%
- Population Normal (%) [3, 4]: 100%
- Population Pyknosed Nuclei (%) [3, 4]: 30% and 29%
- Population Tubulin-Different-Phenotype (%) [3, 4]: 20% and 12%
- Total Cell Count [3, 4]: 109 and 134
- Population Apoptotic (%) [3, 5]: 62% and 51%
- Population Fragmented Nuclei (%) [3, 5]: 19% and 12%
- Population Healthy Nuclei (%) [3, 5]: 62% and 75%
- Population Hoechst High Intensity Objects (%) [3, 5]: 0%
- Population Membrane Permeable-Phenotype (%) [3, 5]: 0% and 4%
- Population Mitochondria Different-Phenotype (%) [3, 5]: 3% and 6%
- Population Mitotic Cells (%) [3, 5]: 37% and 48%
- Population Normal (%) [3, 5]: 100%
- Population Pyknosed Nuclei (%) [3, 5]: 18% and 12%
- Population Tubulin-Different-Phenotype (%) [3, 5]: 51% and 44%
- Total Cell Count [3, 5]: 177 and 250
- Population Apoptotic (%) [3, 6]: 48% and 58%
- Population Fragmented Nuclei (%) [3, 6]: 8% and 10%
- Population Healthy Nuclei (%) [3, 6]: 60% and 59%
- Population Hoechst High Intensity Objects (%) [3, 6]: 0%
- Population Membrane Permeable-Phenotype (%) [3, 6]: 14% and 7%
- Population Mitochondria Different-Phenotype (%) [3, 6]: 0%
- Population Mitotic Cells (%) [3, 6]: 51% and 41%
- Population Normal (%) [3, 6]: 100%
- Population Pyknosed Nuclei (%) [3, 6]: 30%
- Population Tubulin-Different-Phenotype (%) [3, 6]: 16% and 13%
- Total Cell Count [3, 6]: 127 and 136
- Population Apoptotic (%) [3, 7]: 65% and 66%
- Population Fragmented Nuclei (%) [3, 7]: 16% and 13%
- Population Healthy Nuclei (%) [3, 7]: 64% and 71%
- Population Hoechst High Intensity Objects (%) [3, 7]: 0%
- Population Membrane Permeable-Phenotype (%) [3, 7]: 2% and 0%
- Population Mitochondria Different-Phenotype (%) [3, 7]: 9% and 6%
- Population Mitotic Cells (%) [3, 7]: 34% and 33%
- Population Normal (%) [3, 7]: 100%
- Population Pyknosed Nuclei (%) [3, 7]: 18% and 15%
- Population Tubulin-Different-Phenotype (%) [3, 7]: 40% and 28%
- Total Cell Count [3, 7]: 171 and 258
- Population Apoptotic (%) [3, 8]: 67% and 75%
- Population Fragmented Nuclei (%) [3, 8]: 14%
- Population Healthy Nuclei (%) [3, 8]: 62% and 59%
- Population Hoechst High Intensity Objects (%) [3, 8]: 0%
- Population Membrane Permeable-Phenotype (%) [3, 8]: 8% and 4%
- Population Mitochondria Different-Phenotype (%) [3, 8]: 0% and 1%
- Population Mitotic Cells (%) [3, 8]: 32% and 24%
- Population Normal (%) [3, 8]: 100%
- Population Pyknosed Nuclei (%) [3, 8]: 22% and 26%
- Population Tubulin-Different-Phenotype (%) [3, 8]: 15% and 11%
- Total Cell Count [3, 8]: 127 and 141
- Population Apoptotic (%) [3, 9]: 78% and 82%
- Population Fragmented Nuclei (%) [3, 9]: 17% and 12%
- Population Healthy Nuclei (%) [3, 9]: 64% and 69%
- Population Hoechst High Intensity Objects (%) [3, 9]: 0%
- Population Membrane Permeable-Phenotype (%) [3, 9]: 4% and 5%
- Population Mitochondria Different-Phenotype (%) [3, 9]: 6% and 2%
- Population Mitotic Cells (%) [3, 9]: 21% and 17%
- Population Normal (%) [3, 9]: 99% and 100%
- Population Pyknosed Nuclei (%) [3, 9]: 17% and 18%
- Population Tubulin-Different-Phenotype (%) [3, 9]: 36% and 18%
- Total Cell Count [3, 9]: 160 and 243
